“Also recorded” adds a separate entry of the source.
Columns and labels:
[1] = tested on: c-Myc; assay: Western blot of c-Myc levels; assay type: cell-based; settings: MM1.S cells, 6 h
Method in brief: (§1)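 MM1.S cells were grown in RPMI-1640 with 10% FBS at 37 °C, 5% CO2, seeded at 1 × 10^6 per well and exposed to increasing inhibitor concentrations for 6 h. Cells were pelleted (300 g, 5 min) and lysed at 4 °C with protease/phosphatase inhibitors plus 5 mM EDTA. Protein was quantified, run on 10 or 12.5% SDS-PAGE, transferred and probed with c-MYC or p21Cip1 antibodies, with chemiluminescent detection.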

[2] = tested on: p21Cip1; assay: Western blot of p21Cip1 levels; assay type: cell-based; settings: MM1.S cells, 6 h
Method in brief: as §1

[3] = target: BrdT(1) (Homo sapiens, UniProt Q58F21); assay: Fluorescence anisotropy competition assay with BI-BODIPY tracer; assay type: binding
[4] = target: T1, Brd4(1) (Homo sapiens, UniProt O60885); assay: as above; assay type: binding
[5] = target: 5FW-Brd4(1) (Homo sapiens, UniProt O60885); assay: PrOF NMR titration; assay type: binding
Method in brief: (§2)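 19F NMR at 500 MHz with cryoprobe, 40–50 μM 5FW-labelled bromodomain in 50 mM Tris, 100 mM NaCl, pH 7.4, 5% D2O (BrdT samples also 3 mM DTT). Used 90° flip angle, 0.7 s relaxation delay, 0.1 s acquisition and 500 transients, referenced to TFA at −76.55 ppm. Ligand was titrated from concentrated DMSO stocks, keeping DMSO below 1%. Kd came from a one-site fit accounting for ligand depletion.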

[6] = target: T1, Brd4(1); assay: AlphaScreen competition against biotinylated compound 2; assay type: binding; settings: for Hill slope: alpha-screen competition
[7] = target: 5FW-BrdT(1) (Homo sapiens, UniProt Q58F21); assay: PrOF NMR titration; assay type: binding
Method in brief: as §2

[8] = target: 5FW-BPTF (Homo sapiens, UniProt Q12830); assay: PrOF NMR titration; assay type: binding; settings: non-BET bromodomain BPTF
[9] = tested on: MM1.S cells; assay: Cell viability; assay type: cell-based
[10] = Stability of DMSO solution over freeze-thaw cycles by ESI-MS; assay type: physicochemical; settings: DMSO solution at −20 °C, several freeze-thaw cycles

SMILES | effect on c-Myc levels [1] | effect on p21Cip1 levels [2] | binding by fluorescence anisotropy [3] | binding behaviour by PrOF NMR [5] | also measured
CCn1c2c(c(=O)[nH]c1=O)C(c1ccc(C)cc1)C1=C(CN(CCc3ccc(OC)cc3)C1=O)N2 (stereo not drawn) [Compound 3r, 1-Ethyl-7-(4-methoxyphenethyl)-5-(p-tolyl)-5,7,8,9-tetrahydro-1H-pyrrolo[3',4':5,6]pyrido[2,3-d]pyrimidine-2,4,6(3H)-trione] | decreasing c-Myc expression levels | concomitant increase in p21Cip1 |  |  | 
CCn1c(=O)[nH]c(=O)c2c(-c3ccc(C)cc3)c3c(nc21)COC3=O [Compound 3n, 1-Ethyl-5-(p-tolyl)furo[3′,4′:5,6]pyrido[2,3-d]pyrimidine-2,4,6(1H,3H,8H)-trione] |  |  | no binding was observed |  | binding by fluorescence anisotropy [4]: no binding was observed
CCn1c2c(c(=O)[nH]c1=O)C(c1ccc(C)cc1)C1=C(CN(Cc3ccccc3)C1=O)N2 (stereo not drawn) [Compound 3p, 7-Benzyl-1-ethyl-5-(p-tolyl)-5,7,8,9-tetrahydro-1H-pyrrolo[3',4':5,6]pyrido[2,3-d]pyrimidine-2,4,6(3H)-trione] | decreasing c-Myc expression levels | concomitant increase in p21Cip1 |  |  | 
Cc1ccc(C2C3=C(COC3=O)Nc3c2c(=O)n(C)c(=O)n3C)cc1 (stereo not drawn) [Compound 3e, 1,3-Dimethyl-5-(p-tolyl)-5,9-dihydrofuro[3′,4′:5,6]pyrido[2,3-d]pyrimidine-2,4,6(1H,3H,8H)-trione] |  |  | inactive |  | 
O=C1COC(=O)C1 [tetronic acid, reference compound] |  |  |  | No binding was observed | 
CCn1c(N)cc(=O)[nH]c1=O [6-amino-1-ethyluracil, reference compound] |  |  |  |  | ligand efficiency ([5]; from PrOF NMR Kd): 0.39 kcal/mol/non-hydrogen atom
Cc1sc2c(c1C)C(c1ccc(Cl)cc1)=N[C@@H](CC(=O)OC(C)(C)C)c1nnc(C)n1-2 [Compound 2, (+)-JQ1, reference compound] | dose-dependent reduction of c-Myc levels | upregulation of p21Cip1 levels |  |  | 
CCn1c2c(c(=O)n(C)c1=O)C(c1ccc(C)cc1)C1=C(COC1=O)N2 (stereo not drawn) [Compound 3m, 1-Ethyl-3-methyl-5-(p-tolyl)-5,9-dihydrofuro[3′,4′:5,6]pyrido[2,3-d]pyrimidine-2,4,6(1H,3H,8H)-trione] |  |  | inactive |  | 
CCn1c2c(c(=O)[nH]c1=O)C(c1ccc(C)cc1)C1=C(CN(CCc3ccccc3)C1=O)N2 (stereo not drawn) [Compound 3q, 1-Ethyl-7-phenethyl-5-(p-tolyl)-5,7,8,9-tetrahydro-1H-pyrrolo[3',4':5,6]pyrido[2,3-d]pyrimidine-2,4,6(3H)-trione] | decreasing c-Myc expression levels | concomitant increase in p21Cip1 |  |  | 
CCn1c2c(c(=O)[nH]c1=O)C(c1ccc(C)cc1)C1=C(COC1=O)N2 (stereo not drawn) [Compound 3, 1-Ethyl-5-(p-tolyl)-5,9-dihydrofuro[3′,4′:5,6]pyrido[2,3-d]pyrimidine-2,4,6(1H,3H,8H)-trione] | ineffective in altering c-Myc or p21Cip1 levels | ineffective in altering c-Myc or p21Cip1 levels |  | slow to intermediate exchange | Hill slope [6]: −1; effect of serum on binding by PrOF NMR ([5]; presence of serum): did not interfere with the binding; binding behaviour by PrOF NMR [7]: slow to intermediate exchange; binding by PrOF NMR [8]: does not bind; also recorded: no binding was detected; growth inhibition activity [9]: lacked growth inhibition activity; stability of dihydropyridine moiety [10]: remains stable
Cc1ccc(C2C3=C(COC3=O)Nc3c2c(=O)[nH]c(=O)n3CC(F)(F)F)cc1 (stereo not drawn) [Compound 3j, 5-(p-Tolyl)-1-(2,2,2-trifluoroethyl)-5,9-dihydrofuro[3′,4′:5,6]pyrido[2,3-d]pyrimidine-2,4,6(1H,3H,8H)-trione] | ineffective in altering c-Myc or p21Cip1 levels | ineffective in altering c-Myc or p21Cip1 levels |  | slow to intermediate exchange | IC50 [6]: 4.6 µM; Hill slope [6]: −1.6; growth inhibition activity [9]: lacked growth inhibition activity
CCn1c2c(c(=O)[nH]c1=O)C(c1ccc(C)cc1)C1=C(CN(CCc3ccc(O)cc3)C1=O)N2 (stereo not drawn) [Compound 3s, 1-Ethyl-7-(4-hydroxyphenethyl)-5-(p-tolyl)-5,7,8,9-tetrahydro-1H-pyrrolo[3',4':5,6]pyrido[2,3-d]pyrimidine-2,4,6(3H)-trione] | decreasing c-Myc expression levels | concomitant increase in p21Cip1 |  | slow exchange | 
COc1ccc(C2C3=C(COC3=O)Nc3c2c(=O)n(C)c(=O)n3C)cc1 (stereo not drawn) [Compound 3f, 5-(4-Methoxyphenyl)-1,3-dimethyl-5,9-dihydrofuro[3′,4′:5,6]pyrido[2,3-d]pyrimidine-2,4,6(1H,3H,8H)-trione] |  |  | inactive |  | 
